According to ChEMBL document CHEMBL1158036, “Steroidal saponins from Solanum nigrum” (J Nat Prod, 2006):
pIC50: −log10 of the molar value.

How the values were obtained:
[1] = system: HepG2; test: (§1) Cytotoxicity against human Hep G2 after 48 hrs by MTT assay; format: functional
Method in brief: (§2)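 Cells grown in RPMI 1640 with 10% FBS, trypsinized at 70% confluence; 1.0 × 10^4 cells per well cultured 24 h before treatment. Compounds at 100-3.125 µM, vehicle 0.1% DMSO, 48 h exposure; MTT read at 570 nm. IC50 where 100 × (C − T)/(C − B) = 50, derived by LOGIT method; mean ± SD of three independent experiments.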

[2] = system: MCF7; test: Cytotoxicity against human MCF7 after 48 hrs by MTT assay; format: functional, cell-based; conditions: for pIC50: MCF7, 48 h; method in brief: as §2
[3] = system: NCI-H460; test: Cytotoxicity against human NCI-H460 after 48 hrs by MTT assay; format: functional, cell-based; conditions: for pIC50: NCI-H460, 48 h; method in brief: as §2
[4] = system: SF-268; test: Cytotoxicity against human SF-268 after 48 hrs by MTT assay; format: functional, cell-based; conditions: for pIC50: SF-268, 48 h; method in brief: as §2
[5] = as §1; format: functional; conditions: HepG2, 48 h; method in brief: as §2

Row | SMILES | Activity [1] | Activity [2] | Activity [3] | Activity [4] | pIC50 [5] | pIC50 [2] | pIC50 [3] | pIC50 [4]
1 | C[C@@H]1C[C@H](O)[C@@]2(OC1=O)O[C@H]1[C@H](O)[C@H]3[C@@H]4CC[C@H]5C[C@@H](O[C@@H]6O[C@H](CO)[C@H](O[C@@H]7O[C@H](CO)[C@@H](O)[C@H](O[C@@H]8OC[C@@H](O)[C@H](O)[C@H]8O)[C@H]7O[C@@H]7OC[C@H](O)[C@H](O)[C@H]7O)[C@H](O)[C@H]6O[C@@H]6O[C@@H](C)[C@H](O)[C@@H](O)[C@H]6O)CC[C@]5(C)[C@H]4CC[C@]3(C)[C@H]1[C@@H]2C | Not toxic | Not toxic | Not toxic | Not toxic | – | – | – | –
2 | C[C@@H]1CC[C@@]2(OC1)O[C@H]1C[C@H]3[C@@H]4CC=C5C[C@@H](O[C@@H]6O[C@H](CO)[C@@H](O[C@@H]7O[C@@H](C)[C@H](O)[C@@H](O)[C@H]7O[C@@H]7O[C@H](CO)[C@@H](O)[C@H](O)[C@H]7O)[C@H](O)[C@H]6O[C@@H]6O[C@@H](C)[C@H](O)[C@@H](O)[C@H]6O)CC[C@]5(C)[C@H]4CC[C@]3(C)[C@@]1(O)[C@@H]2C | Not toxic | Not toxic | Not toxic | Not toxic | – | – | – | –
3 | CC[C@@]1(O)C(=O)OCc2c1cc1n(c2=O)Cc2cc3cc(O)ccc3nc2-1 [HYDROXYCAMPTOTHECIN] | – | – | – | – | 5.19 | 4.72 | 4.41 | 4.52
4 | C[C@@H]1CC[C@@]2(OC1)O[C@H]1[C@H](O)[C@H]3[C@@H]4CC[C@H]5C[C@@H](O[C@@H]6O[C@H](CO)[C@H](O[C@@H]7O[C@H](CO)[C@@H](O)[C@H](O[C@@H]8OC[C@@H](O)[C@H](O)[C@H]8O)[C@H]7O[C@@H]7O[C@H](CO)[C@@H](O)[C@H](O)[C@H]7O)[C@H](O)[C@H]6O)CC[C@]5(C)[C@H]4CC[C@]3(C)[C@H]1[C@@H]2C | Not toxic | Not toxic | Not toxic | Not toxic | – | – | – | –
5 | C[C@H]1CO[C@@]2(O[C@H]3C[C@H]4[C@@H]5CC[C@H]6C[C@@H](O[C@@H]7O[C@H](CO)[C@H](O[C@@H]8O[C@H](CO)[C@@H](O)[C@H](O[C@@H]9OC[C@@H](O)[C@H](O)[C@H]9O)[C@H]8O[C@@H]8O[C@H](CO)[C@@H](O)[C@H](O)[C@H]8O)[C@H](O)[C@H]7O)CC[C@]6(C)[C@H]5CC[C@]4(C)[C@H]3[C@@H]2C)[C@@H](O[C@@H]2O[C@H](CO)[C@@H](O)[C@H](O)[C@H]2O)C1 | Not toxic | Not toxic | Not toxic | Not toxic | – | – | – | –
6 | C[C@@H]1C[C@H](O)[C@@]2(OC1=O)O[C@H]1[C@H](O)[C@H]3[C@@H]4CC[C@H]5C[C@@H](O[C@@H]6O[C@H](CO)[C@H](O[C@@H]7O[C@H](CO)[C@@H](O)[C@H](O[C@@H]8O[C@H](CO)[C@@H](O)[C@H](O)[C@H]8O)[C@H]7O[C@@H]7O[C@H](CO)[C@@H](O)[C@H](O)[C@H]7O)[C@H](O)[C@H]6O)CC[C@]5(C)[C@H]4CC[C@]3(C)[C@H]1[C@@H]2C | Not toxic | Not toxic | Not toxic | Not toxic | – | – | – | –
7 | C[C@@H]1C[C@H](O)[C@@]2(OC1=O)O[C@H]1C[C@H]3[C@@H]4CC[C@H]5C[C@@H](O[C@@H]6O[C@H](CO)[C@H](O[C@@H]7O[C@H](CO)[C@@H](O)[C@H](O[C@@H]8OC[C@@H](O)[C@H](O)[C@H]8O)[C@H]7O[C@@H]7OC[C@H](O)[C@H](O)[C@H]7O)[C@H](O)[C@H]6O[C@@H]6O[C@@H](C)[C@H](O)[C@@H](O)[C@H]6O)CC[C@]5(C)[C@H]4CC[C@]3(C)[C@H]1[C@@H]2C | Not toxic | Not toxic | Not toxic | Not toxic | – | – | – | –
8 | C[C@@H]1CC[C@@]2(OC1)O[C@H]1C[C@H]3[C@@H]4CC[C@H]5C[C@@H](O[C@@H]6O[C@H](CO)[C@H](O[C@@H]7O[C@H](CO)[C@@H](O)[C@H](O[C@@H]8OC[C@@H](O)[C@H](O)[C@H]8O)[C@H]7O[C@@H]7O[C@H](CO)[C@@H](O)[C@H](O)[C@H]7O)[C@H](O)[C@H]6O)CC[C@]5(C)[C@H]4CC[C@]3(C)[C@H]1[C@@H]2C [DEGALACTOTIGONIN] | – | – | – | – | 6.60 | 5.80 | 5.35 | 5.50
